Measurements reported in ChEMBL document CHEMBL1158283, “Four new bioactive manzamine-type alkaloids from the Philippine marine sponge Xestospongia ashmorica” (1996).
Values after ≈ are worked out from the molar mass of the structure shown.

test system: Bacillus subtilis; assay: Antibacterial activity against Bacillus subtilis 168 at 100 ug after 24 hrs by agar plate diffusion assay; assay type: functional; conditions: Bacillus subtilis, 168, 24 h; read-out: IZ
Method in brief: (§1)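 Sterile susceptibility disks (5 mm diameter) loaded with 100 μg compound, placed on agar plates seeded with test bacterium (B. subtilis 168, S. aureus ATCC 25923, E. coli ATCC 25922); plates incubated 24 h at 37 °C, then inhibition zone diameter read.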

| Structure (SMILES) | zone of inhibition at 100 µg/disc |
| --- | --- |
| O[C@]12C=C(c3nccc4c3[nH]c3ccccc34)[C@@H]3CCN(CCCC/C=C\CC1)C[C@@]31C[C@@H]3/C=C\CCCCN3[C@H]12 [MANZAMINE A] | 7 mm |

test system: Staphylococcus aureus; assay: Antibacterial activity against Staphylococcus aureus ATCC 25923 at 100 ug after 24 hrs by agar plate diffusion assay; assay type: functional; conditions: ATCC 25923, 24 h, read-out: IZ; method in brief: as §1

| Structure (SMILES) | zone of inhibition at 100 µg/disc |
| --- | --- |
| O[C@]12C=C(c3nccc4c3[nH]c3ccccc34)[C@@H]3CCN(CCCC/C=C\CC1)C[C@@]31C[C@@H]3/C=C\CCCCN3[C@H]12 [MANZAMINE A] | 7 mm |

test system: L5178Y; assay: Cytotoxicity against mouse L5178Y cells after 72 hrs by MTT assay; assay type: functional; conditions: read-out: ED50 (the source's name)
Method in brief: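 L5178y mouse lymphoma cells in Eagle's MEM plus 10% horse serum, roller tube culture; cultures started at 5×1000 cells/mL, exposed to 0.3–20 μg/mL, incubated 72 h at 37 °C. Growth assessed by MTT assay and by cell counting; ED50 reported in μg/mL.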

| Structure (SMILES) | EC50 |
| --- | --- |
| O[C@]12C=C(c3nccc4c3[nH]c3ccccc34)[C@@H]3CCN(CCCC/C=C\CC1)C[C@@]31CC/C=C\CCCCN[C@H]12 [MANZAMINE J] | 25 mg/L (≈ 45.4 µM) |
| O=C1CCCN2[C@@H](CC1)C[C@]13CN4CCCC/C=C\CC[C@](O)(C=C(c5nccc6c5[nH]c5ccccc56)C1CC4)[C@H]23 (some centres undefined) [MANZAMINE E] | 6.6 mg/L (≈ 11.7 µM) |
| [O-][N+]1=C(C2=C[C@@]3(O)CC/C=C\CCCCN4CC[C@@H]2[C@]2(C[C@@H]5/C=C\CCCCN5[C@H]23)C4)c2[nH]c3ccccc3c2CC1 | 1.6 mg/L (≈ 2.82 µM) |
| O=C1CCCN2[C@@H](CC1)C[C@]13CN4CCCC/C=C\CC[C@](O)(C=C(c5nccc6c5[nH]c5c(O)cccc56)C1CC4)[C@H]23 (some centres undefined) [MANZAMINE F] | 2.3 mg/L (≈ 3.96 µM) |
| [O-][n+]1ccc2c([nH]c3ccccc32)c1C1=C[C@@]2(O)CC/C=C\CCCCN3CC[C@@H]1[C@]1(CC/C=C\CCCCN[C@H]12)C3 | 3.2 mg/L (≈ 5.65 µM) |
| O[C@]12C=C(c3nccc4c3[nH]c3ccccc34)[C@@H]3CCN(CCCC/C=C\CC1)C[C@@]31C[C@@H]3/C=C\CCCCN3[C@H]12 [MANZAMINE A] | 1.8 mg/L (≈ 3.28 µM) |
| O[C@]12C=C(c3nccc4c3[nH]c3ccccc34)C3CCN(CCCC/C=C\CC1)C[C@@]31C[C@]34CC[C@H](CCCN3[C@H]12)O4 (some centres undefined) [6-Deoxymanzamine X] | 1.8 mg/L (≈ 3.19 µM) |
| [O-][n+]1ccc2c([nH]c3ccccc32)c1C1=C[C@@]2(O)CC/C=C\CCCCN3CC[C@@H]1[C@]1(C[C@@H]4/C=C\CCCCN4[C@H]12)C3 | 1.6 mg/L (≈ 2.83 µM) |

test system: Spodoptera littoralis; assay: Insecticidal activity against Spodoptera littoralis neonate larvae assessed as inhibition of larval growth drug administered with artificial diet after 6 days by chronic feeding experiment; assay type: functional; conditions: not given
Method in brief: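 Dose-response feeding assay: neonate S. littoralis larvae (n = 20) held 6 days on artificial diet spiked at 26–132 ppm; survival and surviving-larva weights compared with controls, ED50 (ppm) derived by probit analysis of the dose-response curve.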

| Structure (SMILES) | ED50 |
| --- | --- |
| O[C@]12C=C(c3nccc4c3[nH]c3ccccc34)[C@@H]3CCN(CCCC/C=C\CC1)C[C@@]31C[C@@H]3/C=C\CCCCN3[C@H]12 [MANZAMINE A] | 35 ppm |

test system: Spodoptera littoralis; assay: Insecticidal activity against Spodoptera littoralis neonate larvae assessed as inhibition of larval growth at 132 ppm administered with artificial diet after 6 days by chronic feeding experiment relative to control; assay type: functional; conditions: 144 h
Method in brief: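 Neonate S. littoralis larvae (n = 20) from a laboratory colony, fed artificial diet spiked at 132 ppm for 6 days; survival and weight of surviving larvae recorded and expressed as growth inhibition versus untreated controls.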

| Structure (SMILES) | inhibition at 132 ppm |
| --- | --- |
| O[C@]12C=C(c3nccc4c3[nH]c3ccccc34)[C@@H]3CCN(CCCC/C=C\CC1)C[C@@]31CC/C=C\CCCCN[C@H]12 [MANZAMINE J] | 2% |
| O=C1CCCN2[C@@H](CC1)C[C@]13CN4CCCC/C=C\CC[C@](O)(C=C(c5nccc6c5[nH]c5ccccc56)C1CC4)[C@H]23 (some centres undefined) [MANZAMINE E] | 0% |
| [O-][N+]1=C(C2=C[C@@]3(O)CC/C=C\CCCCN4CC[C@@H]2[C@]2(C[C@@H]5/C=C\CCCCN5[C@H]23)C4)c2[nH]c3ccccc3c2CC1 | 26.4% |
| O=C1CCCN2[C@@H](CC1)C[C@]13CN4CCCC/C=C\CC[C@](O)(C=C(c5nccc6c5[nH]c5c(O)cccc56)C1CC4)[C@H]23 (some centres undefined) [MANZAMINE F] | 50.6% |
| [O-][n+]1ccc2c([nH]c3ccccc32)c1C1=C[C@@]2(O)CC/C=C\CCCCN3CC[C@@H]1[C@]1(CC/C=C\CCCCN[C@H]12)C3 | 16.2% |
| O[C@]12C=C(c3nccc4c3[nH]c3ccccc34)[C@@H]3CCN(CCCC/C=C\CC1)C[C@@]31C[C@@H]3/C=C\CCCCN3[C@H]12 [MANZAMINE A] | 80% |
| O[C@]12C=C(c3nccc4c3[nH]c3ccccc34)C3CCN(CCCC/C=C\CC1)C[C@@]31C[C@]34CC[C@H](CCCN3[C@H]12)O4 (some centres undefined) [6-Deoxymanzamine X] | 18.5% |
| [O-][n+]1ccc2c([nH]c3ccccc32)c1C1=C[C@@]2(O)CC/C=C\CCCCN3CC[C@@H]1[C@]1(C[C@@H]4/C=C\CCCCN4[C@H]12)C3 | 9.5% |
